Screening data deposited in PubChem BioAssay by several laboratories.
TAAR1 antag: human TAAR1 antagonism | Q96RJ0 | CHO RD-HGA16 TAAR1, Fluo-8 calcium fluorescence, antagonist | AID 624466 | inhibition, % at 3 µM | actives 1.5% (n = 360,000);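 active means inhibition above a per-plate cutoff, the mean inhibition of test compounds on that plate plus 3 SD, cut at about 49% in these data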;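 further: 0% = DMSO plus EC80 beta-PEA response and 100% = DMSO alone without agonist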
Target sequence (Q96RJ0 whole entry, looked up): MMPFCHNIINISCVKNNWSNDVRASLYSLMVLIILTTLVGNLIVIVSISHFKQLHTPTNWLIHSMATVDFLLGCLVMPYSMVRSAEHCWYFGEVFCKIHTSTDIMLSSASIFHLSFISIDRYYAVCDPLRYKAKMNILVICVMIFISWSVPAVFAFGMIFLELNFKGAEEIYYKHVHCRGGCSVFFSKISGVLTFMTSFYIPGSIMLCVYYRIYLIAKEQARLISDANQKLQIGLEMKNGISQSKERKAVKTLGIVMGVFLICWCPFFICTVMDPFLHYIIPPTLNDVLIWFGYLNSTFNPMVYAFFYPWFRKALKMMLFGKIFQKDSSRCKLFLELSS
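Test system – hTAAR1-expressing CHO RD-HGA16 cells, Gα16-coupled · Reagent – β-PEA at EC80 concentration, post-compound challenge · Compound dosing – 3 µM, single point · Timing – 140 s kinetic read after compound, 140 s after agonist · Detection – Fluo-8 intracellular calcium dye fluorescence, real-time kinetic reads · Control set – DMSO and EC80 PEA controls · Repeats – n of 1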
TAAR1 agonist: human TAAR1 agonism; AID 624467; actives 0.99% (n = 360,000); activation, % at 3 µM; CHO RD-HGA16 TAAR1, Fluo-8 calcium fluorescence; vehicle wells 0%, saturating PEA agonist 100%; Q96RJ0;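 active means activation above the mean activation of all test compounds in the run plus 3 SD, cut at about 38% in these data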
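Test system: RD-HGA16 (CHO) cells co-expressing Gα16 and hTAAR1; dosing: one-point dosing at 3 µM (nominal); timing: 17-24 h seeding, 75 min 37 °C dye, 30 min RT; signal: kinetic Fluo-8 calcium fluorescence; read-out basis: % activation relative to PEA EC100 response; controls: DMSO and PEA EC100; replicates: n 1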
LANA-H2A inh: blocks KSHV LANA binding to histone H2A/H2B; Q9QR71; actives 0.6% (n = 320,000); inhibition, % (test concentration not listed); cell-free LANA-H2A/H2B peptide, fluorescence polarization; in the data active means inhibition mostly above about 10%, no sharp cut-off; inactive means mostly below about 6.7%
TRPML3 ag: agonists of human TRPML3 channel. actives 0.29% (n = 220,000). Q8TDD5. AID 1448. HEK293 TRPML3-YFP, Fluo-8 calcium fluorescence; 100% = the carbachol control signal. activation, % at 3 µM;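 active means activation above its plate's cutoff, the mean activation of the plate's test wells plus 3 SD, cut at about 12% in these data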;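 further: 0% = DMSO only wells and 100% = carbachol wells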
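Test system: HEK293 cells stably carrying human TRPML3-YFP; Doses: single dose, 3 µM final nominal compound, 0.3% DMSO final; Schedule: dye loading 1 h 37 °C then 30 min ambient, 125 s read; Technique: Fluo-8 calcium fluorescence; Benchmarks: high control carbachol 87 µM, low control DMSO.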
TRPN1 ag: agonists of zebrafish TRPN1 channel; HEK293 zebrafish TRPN1-YFP, Fluo-8 calcium fluorescence; 100% = response to 87 µM carbachol; activation, % at 3 µM; actives 0.18% (n = 220,000); AID 1424;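 active means activation above its plate's cutoff, the mean activation of test wells on that plate plus 3 SD, cut at about 19% in these data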;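 further: 0% = DMSO alone and 100% = 87 µM carbachol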
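Material: zebrafish TRPN1-YFP in HEK293 cells. Doses: one dose of 3 µM, 0.3% DMSO. Incubation: dye 1 h 37 °C plus 30 min RT. Measured by: intracellular calcium fluorescence with Fluo-8.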
GPR7 antagonist: human neuropeptides B/W receptor 1 antagonism; P48145; GPR7-expressing cells, fluorescence antagonist assay; inhibition, % at 4.4 µM; actives 1.1% (n = 290,000); in the data active means inhibition above about 16%, passing the limit was not always enough;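 further: cells stimulated with the agonist NPW; 0% = agonist with vehicle and 100% = vehicle without agonist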
Target sequence (P48145 whole entry, looked up): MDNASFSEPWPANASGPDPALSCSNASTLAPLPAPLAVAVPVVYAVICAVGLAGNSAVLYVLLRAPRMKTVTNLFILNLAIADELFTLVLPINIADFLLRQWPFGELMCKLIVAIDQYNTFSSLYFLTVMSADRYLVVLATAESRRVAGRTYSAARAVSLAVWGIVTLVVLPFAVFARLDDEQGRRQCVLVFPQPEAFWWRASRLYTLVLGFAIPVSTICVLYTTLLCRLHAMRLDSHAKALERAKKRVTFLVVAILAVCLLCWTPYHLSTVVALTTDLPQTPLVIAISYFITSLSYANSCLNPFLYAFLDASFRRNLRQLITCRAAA
* marks the source's active call; other numbers are inactive results. Compounds with a hit are over-represented: about 3.4% of the library has one in this group of screens.

For O=C(Nc1ccccc1-c1nc2ccccc2[nH]1)c1ccc(N2C(=O)CCC2=O)cc1 the results were TAAR1 antag 50*, TAAR1 agonist 19, LANA-H2A inh 9, TRPML3 ag 1, TRPN1 ag -1 and GPR7 antagonist -12.
CCN1CCN(CCNC(=O)c2ccc3c(c2)N(Cc2ccc(F)cc2)C(=O)/C(=C/c2ccccc2)S3)CC1 was read as TAAR1 antag 29, TAAR1 agonist 18, LANA-H2A inh 1, TRPML3 ag -1, TRPN1 ag 3 and GPR7 antagonist 29*.
`C#CCN1CC(COc2ccccc2)OCCS1(=O)=O` (stereo not given) gave TAAR1 antag 1 and TAAR1 agonist 2.
For CSc1nc(SCCN(C)C)c2c3c(sc2n1)COC(C)(C)C3 the results were TAAR1 antag -27, TAAR1 agonist 0, LANA-H2A inh -2, TRPML3 ag 0, TRPN1 ag 0 and GPR7 antagonist -5.
`COc1ccc(N2CCN(C(=O)CSc3nc4nc(C)cc(C)n4n3)CC2)cc1` gave TAAR1 antag -2, TAAR1 agonist 1 and LANA-H2A inh 37*.
`Cn1nc(CC(=O)NCc2ccc(C(F)(F)F)cc2)c2ccccc2c1=O` gave TAAR1 antag 52*, TAAR1 agonist 17, LANA-H2A inh -4, TRPML3 ag 3, TRPN1 ag 7 and GPR7 antagonist 4.
For O=C(O)c1ccc(Nc2nc(-c3ccccc3)cs2)cc1 the results were TAAR1 antag 28, TAAR1 agonist 38*, LANA-H2A inh -1, TRPML3 ag 0, TRPN1 ag 2 and GPR7 antagonist -9.
For Cc1cccnc1NC(=O)CCC(=O)c1cccs1 the results were TAAR1 antag 17, TAAR1 agonist 1 and LANA-H2A inh 25*.
O=C(NCc1ccco1)C(=O)NCC1OCCCN1S(=O)(=O)c1ccccc1 (stereo not given) was read as TAAR1 antag -2, TAAR1 agonist 0, LANA-H2A inh 2, TRPML3 ag 1, TRPN1 ag 0 and GPR7 antagonist -9.
`Cc1cccc2sc(N(CCCN(C)C)C(=O)c3ccc(S(=O)(=O)N4CCc5ccccc5C4)cc3)nc12` gave TAAR1 antag 33, TAAR1 agonist 39*, LANA-H2A inh -4 and GPR7 antagonist 21.
Cc1cc2ncc(C(=O)Nc3ccccc3)c(C)n2n1 was read as TAAR1 antag -3, TAAR1 agonist 2, LANA-H2A inh 6, TRPML3 ag 0, TRPN1 ag -1 and GPR7 antagonist -15.
`Cc1ccc(NC(=O)COC(=O)CC2SC(N3CCCC3)=NC2=O)cc1` (stereo not given) gave TAAR1 antag -15, TAAR1 agonist 1 and LANA-H2A inh 4.
Screening O=C(C(=O)N1CCN(S(=O)(=O)c2ccc(F)cc2)CC1)c1cccc(C(F)(F)F)c1 returned TAAR1 antag 3 and TAAR1 agonist -1.
CCC(CC)CN1C(N(C)C)=NC[C@@H]1CC(C)C was read as TAAR1 antag -8, TAAR1 agonist 8 and LANA-H2A inh -3.
For O=C(c1cccc(Oc2c(Cl)cccc2[N+](=O)[O-])c1)N1CCOCC1 the results were TAAR1 antag -10, TAAR1 agonist 3, LANA-H2A inh -1 and GPR7 antagonist -6.
For CC(C(=O)NC1CCCC1)N(C(=O)Cn1nnc(-c2ccc(F)cc2)n1)c1ccccc1F (stereo not given) the results were TAAR1 antag 52*, TAAR1 agonist 19, LANA-H2A inh 2 and GPR7 antagonist -14.
`CCc1cc2c(-c3ccccc3)cc(=O)oc2cc1OC(C)C(C)=O` (stereo not given) gave TAAR1 antag 50*, TAAR1 agonist 17, LANA-H2A inh 0 and GPR7 antagonist 14.
`CC(=O)N1CCN(c2ccccc2NC(=O)COc2cc(C)ccc2C(C)C)CC1` gave TAAR1 antag 47, TAAR1 agonist 20, LANA-H2A inh 0, TRPML3 ag 1, TRPN1 ag 2 and GPR7 antagonist 21*.
COC(=O)C1=C(C)NC(=O)NC1c1cc(Cl)ccc1OC (stereo not given) was read as TAAR1 antag 6, TAAR1 agonist 5, LANA-H2A inh 5, TRPML3 ag 0, TRPN1 ag 13 and GPR7 antagonist -10.
`COc1cc(CNC(=O)c2cc(-c3cc(F)ccc3OCC3CCCO3)n[nH]2)cc(OC)c1` (stereo not given) gave TAAR1 antag 53* and TAAR1 agonist 5.
For CC(=O)c1ccc(OCC(=O)Nc2nnc(C3CC3)s2)cc1 the results were TAAR1 antag 8 and TAAR1 agonist 0.
`CC(C)(C)C(=O)c1c(N)[nH]c(C(=O)c2ccccc2)c1-c1ccc([N+](=O)[O-])cc1` gave TAAR1 antag 4 and TAAR1 agonist 0.
`COc1cc2c(c(OC)c1OC)CC(c1ccccc1)=C(c1ccccc1)CC2NC(=O)C(F)(F)F` (stereo not given) gave TAAR1 antag -2 and TAAR1 agonist 2.
For CC(C)C[C@H]1COc2cc(N3CCOCC3)ccc2S(=O)(=O)N1 the results were TAAR1 antag -5 and TAAR1 agonist 2.
`Cc1cc(CN(C)Cc2ccc(OCC(O)CN(C)Cc3ccccc3)cc2)on1` (stereo not given) gave TAAR1 antag -10, TAAR1 agonist 5, LANA-H2A inh -9, TRPML3 ag 1, TRPN1 ag 1 and GPR7 antagonist 14.
Screening Cc1ccsc1C(=O)OCC(=O)Nc1sccc1C(N)=O returned TAAR1 antag 24, TAAR1 agonist 42*, LANA-H2A inh -1, TRPML3 ag 0, TRPN1 ag 5 and GPR7 antagonist 2.
C=CCN(C(=O)c1cccc(C(F)(F)F)c1)C1(C(=O)Nc2ccccc2)CCN(C(C)C)CC1 was read as TAAR1 antag 11, TAAR1 agonist 11, LANA-H2A inh -7, TRPML3 ag 1, TRPN1 ag -1 and GPR7 antagonist 18*.
For COc1ccc(OC)c(-c2nn(-c3ccccc3)cc2C(=O)N2CCc3ccccc3C2)c1 the results were TAAR1 antag 22, TAAR1 agonist 1 and LANA-H2A inh active.
CC(C)C[C@@H](CN(C)N=O)N(C[C@H](Cc1ccccc1)N(CCc1ccccc1)N=O)N=O was read as TAAR1 antag 43, TAAR1 agonist 28, LANA-H2A inh 0, TRPML3 ag 2, TRPN1 ag 3 and GPR7 antagonist 7.
